Tests used:
Mus musculus [1] = assay: Reduction in serum cholesterol in CF1 mice on day 16 following 20 mg/kg i.p. o.d. for 16 days.; assay type: functional; conditions: ip, 384 h, route intraperitoneal
Procedure, shortened: (§1)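 Mice dosed at 20 mg/kg per day for 16 days. On days 9 and 16, blood was taken by tail-vein bleeding into nonheparinized microcapillary tubes and spun for 3 min to give serum. Serum cholesterol was measured by a modified Liebermann–Burchard reaction.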

Mus musculus [2] = assay: Reduction in serum cholesterol in CF1 mice on day 9 following 20 mg/kg i.p. o.d. for 16 days.; assay type: functional; conditions: ip, route intraperitoneal; procedure, shortened: as §1
Mus musculus [3] = assay: Reduction in serum triglyceride in CF1 mice on day 14 following 20 mg/kg i.p. o.d. for 16 days.; conditions: ip

SMILES | inhibition in vivo at 20 mg/kg (Mus musculus [1]) [%] | inhibition in vivo at 20 mg/kg (Mus musculus [2]) [%] | serum triglyceride % inhibition at 20 mg/kg (Mus musculus [3]) [%]
CCOC(=O)CCN(C(C)=O)C(C)=O | 25 | 11 | 11
CC(=O)N(CCC(=O)O)C(C)=O | 21 | 20 | 21
CC(=O)CCN(C(C)=O)C(C)=O | 30 | 14 | 20
O=C(O)CCN1C(=O)CCC1=O | 39 | 32 | 44
CC(=O)CCn1c(=O)c2ccccc2c2ccccc2c1=O | 23 | 23 | 10
CCCCN1C(=O)CCC1=O | 15 | 0 | 35
CC(=O)CCN(C(=O)c1ccccc1)C(=O)c1ccccc1 | 26 | 23 | 39
CCOC(=O)CCN1C(=O)CCC1=O | 23 | 11 | 23
O=C(NC(=O)c1ccccc1)c1ccccc1 | 35 | 14 | 7
CCCCn1c(=O)c2ccccc2c2ccccc2c1=O | 23 | 22 | 48
O=c1[nH]c(=O)c2ccccc2c2ccccc12 | 18 | 19 | 19
O=C(O)CCn1c(=O)c2ccccc2c2ccccc2c1=O | 16 | 12 | 25
CCCCN(C(C)=O)C(C)=O | 20 | 11 | 0
CCCCN(C(=O)c1ccccc1)C(=O)c1ccccc1 | 19 | 23 | 30
CC(=O)CCN1C(=O)CCC1=O | 10 | 12 | 25
CCOC(=O)C(C)(C)Oc1ccc(Cl)cc1 [CLOFIBRATE] | 13 | 12 | 25
CC(=O)NC(C)=O [DIACETAMIDE] | 18 | 4 | 2
O=C1NC(=O)c2ccccc21 [PHTHALIMIDE] | 43 | 37 | 56
O=C1CCC(=O)N1 [SUCCINIMIDE] | 27 | 2 | 32

Source: ChEMBL document CHEMBL1123127, “Comparison of the hypolipidemic activity of cyclic vs. acyclic imides” (1985)
